Source: ChEMBL document CHEMBL3994654, “Discovery of phenyl acetamides as potent and selective GPR119 agonists” (Bioorg Med Chem Lett, 2017)
Converted amounts (≈) assume the structure as drawn.

Assays:
[1] = Fraction unbound in dog plasma; format: ADME, cell-free, Canis lupus familiaris
[2] = Volume of distribution in rhesus monkey at 0.5 mg/kg, iv by LC-MS/MS analysis; format: ADME, organism-based, Macaca mulatta; conditions: in vivo
Rattus norvegicus [3] = test: Unbound clearance in Wistar Han rat at 0.5 mg/kg, iv by LC-MS/MS analysis; format: ADME, organism-based; conditions: in vivo
[4] = Oral bioavailability in Beagle dog by LC-MS/MS analysis; format: ADME, organism-based, Canis lupus familiaris; conditions: in vivo
[5] = Solubility in fasted state simulated intestinal fluid using crystalline compound by equilibration method; format: physicochemical
[6] = target: T1, Glucose-dependent insulinotropic receptor (Mus musculus) (UniProt Q7TQP3); test: Agonist activity at mouse GPR119 expressed in CHO cells co-expressing Galpha15 assessed as increase in intracellular cAMP level after 60 mins by HTRF assay relative to control; format: functional, cell-based
T1 sequence (whole entry): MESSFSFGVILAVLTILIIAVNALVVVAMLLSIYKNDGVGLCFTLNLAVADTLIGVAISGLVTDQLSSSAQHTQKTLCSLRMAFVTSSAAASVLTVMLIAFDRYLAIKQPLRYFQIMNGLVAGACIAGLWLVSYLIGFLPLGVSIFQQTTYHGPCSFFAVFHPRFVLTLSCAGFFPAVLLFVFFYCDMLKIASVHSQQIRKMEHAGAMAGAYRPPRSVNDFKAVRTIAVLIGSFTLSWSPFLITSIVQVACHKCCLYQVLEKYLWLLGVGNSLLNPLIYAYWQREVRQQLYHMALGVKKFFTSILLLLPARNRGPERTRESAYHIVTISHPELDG
Method in brief: (§1)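 EC50 values are means of at least 2 independent experiments, with a few single determinations. Maximal response is reported as the percentage of cAMP stimulation at the maximal dose tested, normalised to an internal agonist control set as 100%.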

[7] = Drug uptake in C57BL/6 Tac mouse blood at 0.1 mg/kg, po via gavage measured at 90 mins post dose; format: ADME, organism-based; conditions: whole blood, read-out: Drug uptake
Method in brief: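 Blood drug concentration was taken at 90 min after an oral 0.1 mpk dose in mice, within oGTT dose-titration PK/PD studies.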

[8] = Agonist activity at rhesus monkey GPR119; parameters: species or system Macaca mulatta
[9] = Half life in rhesus monkey at 0.5 mg/kg, iv by LC-MS/MS analysis; format: ADME, organism-based, Macaca mulatta; conditions: in vivo
[10] = target: T2, Nuclear receptor subfamily 1 group I member 2 (Homo sapiens, UniProt O75469); test: Activity at human PXR; format: ADME
T2 sequence (O75469 whole entry): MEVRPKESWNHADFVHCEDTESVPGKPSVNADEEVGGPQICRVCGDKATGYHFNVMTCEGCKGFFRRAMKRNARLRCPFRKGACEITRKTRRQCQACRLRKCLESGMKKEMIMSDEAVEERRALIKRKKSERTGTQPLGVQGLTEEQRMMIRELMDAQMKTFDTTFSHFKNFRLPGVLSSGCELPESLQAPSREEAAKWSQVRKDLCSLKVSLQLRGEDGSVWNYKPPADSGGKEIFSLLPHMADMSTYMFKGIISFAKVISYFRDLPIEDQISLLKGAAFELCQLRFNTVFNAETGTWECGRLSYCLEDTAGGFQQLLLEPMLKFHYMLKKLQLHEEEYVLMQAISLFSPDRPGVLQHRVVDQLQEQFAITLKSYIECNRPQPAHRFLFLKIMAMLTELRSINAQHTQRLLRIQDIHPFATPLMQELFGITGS

[11] = Volume of distribution in Beagle dog at 0.5 mg/kg, iv by LC-MS/MS analysis; format: ADME, organism-based, Canis lupus familiaris; conditions: in vivo
[12] = Plasma clearance in rhesus monkey at 0.5 mg/kg, iv by LC-MS/MS analysis; format: ADME, organism-based, Macaca mulatta
[13] = Fraction unbound in rat plasma; format: ADME, cell-free
Cytochrome P450 3A4 = Cytochrome P450 3A4 (Homo sapiens, UniProt P08684); test: Inhibition of CYP3A4 (unknown origin); format: ADME
Chain of Cytochrome P450 3A4 (P08684 whole entry): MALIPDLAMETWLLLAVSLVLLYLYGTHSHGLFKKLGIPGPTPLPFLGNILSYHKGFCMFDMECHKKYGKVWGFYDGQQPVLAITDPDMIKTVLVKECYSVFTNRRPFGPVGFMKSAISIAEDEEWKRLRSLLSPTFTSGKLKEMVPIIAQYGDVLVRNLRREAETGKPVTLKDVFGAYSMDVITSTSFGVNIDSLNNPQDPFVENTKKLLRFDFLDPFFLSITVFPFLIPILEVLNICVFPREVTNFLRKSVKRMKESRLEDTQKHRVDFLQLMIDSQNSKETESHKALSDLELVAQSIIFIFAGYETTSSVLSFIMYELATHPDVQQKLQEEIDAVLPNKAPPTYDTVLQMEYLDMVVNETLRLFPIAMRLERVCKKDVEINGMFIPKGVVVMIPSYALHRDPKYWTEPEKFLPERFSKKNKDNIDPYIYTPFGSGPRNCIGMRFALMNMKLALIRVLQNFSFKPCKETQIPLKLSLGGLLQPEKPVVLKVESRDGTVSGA

[14] = target: T3, Glucose-dependent insulinotropic receptor (Homo sapiens, UniProt Q8TDV5); test: Agonist activity at human GPR119 expressed in HEK293 cells assessed as increase in intracellular cAMP level after 60 mins by HTRF assay; format: functional, cell-based
T3 sequence (Q8TDV5 whole entry): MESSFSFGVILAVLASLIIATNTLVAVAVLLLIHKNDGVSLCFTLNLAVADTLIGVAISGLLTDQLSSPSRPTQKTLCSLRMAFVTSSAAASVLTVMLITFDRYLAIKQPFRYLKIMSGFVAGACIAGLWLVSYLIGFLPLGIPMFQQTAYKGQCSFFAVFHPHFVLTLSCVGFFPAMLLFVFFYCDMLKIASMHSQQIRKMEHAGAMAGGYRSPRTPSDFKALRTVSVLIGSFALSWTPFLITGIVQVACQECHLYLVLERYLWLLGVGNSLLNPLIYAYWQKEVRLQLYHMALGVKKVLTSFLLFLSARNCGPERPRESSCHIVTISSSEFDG
Method in brief: (§2)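 cAMP stimulation is also given as % control at the top concentration, relative to an internal agonist control set at 100% cAMP stimulation. EC50 values are means of at least 2 independent experiments, except for two compounds.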

[15] = Fraction unbound in human plasma; format: ADME, cell-free
[16] = target: T4, Voltage-gated inwardly rectifying potassium channel KCNH2 (Homo sapiens, UniProt Q12809)
T4 sequence (Q12809 whole entry): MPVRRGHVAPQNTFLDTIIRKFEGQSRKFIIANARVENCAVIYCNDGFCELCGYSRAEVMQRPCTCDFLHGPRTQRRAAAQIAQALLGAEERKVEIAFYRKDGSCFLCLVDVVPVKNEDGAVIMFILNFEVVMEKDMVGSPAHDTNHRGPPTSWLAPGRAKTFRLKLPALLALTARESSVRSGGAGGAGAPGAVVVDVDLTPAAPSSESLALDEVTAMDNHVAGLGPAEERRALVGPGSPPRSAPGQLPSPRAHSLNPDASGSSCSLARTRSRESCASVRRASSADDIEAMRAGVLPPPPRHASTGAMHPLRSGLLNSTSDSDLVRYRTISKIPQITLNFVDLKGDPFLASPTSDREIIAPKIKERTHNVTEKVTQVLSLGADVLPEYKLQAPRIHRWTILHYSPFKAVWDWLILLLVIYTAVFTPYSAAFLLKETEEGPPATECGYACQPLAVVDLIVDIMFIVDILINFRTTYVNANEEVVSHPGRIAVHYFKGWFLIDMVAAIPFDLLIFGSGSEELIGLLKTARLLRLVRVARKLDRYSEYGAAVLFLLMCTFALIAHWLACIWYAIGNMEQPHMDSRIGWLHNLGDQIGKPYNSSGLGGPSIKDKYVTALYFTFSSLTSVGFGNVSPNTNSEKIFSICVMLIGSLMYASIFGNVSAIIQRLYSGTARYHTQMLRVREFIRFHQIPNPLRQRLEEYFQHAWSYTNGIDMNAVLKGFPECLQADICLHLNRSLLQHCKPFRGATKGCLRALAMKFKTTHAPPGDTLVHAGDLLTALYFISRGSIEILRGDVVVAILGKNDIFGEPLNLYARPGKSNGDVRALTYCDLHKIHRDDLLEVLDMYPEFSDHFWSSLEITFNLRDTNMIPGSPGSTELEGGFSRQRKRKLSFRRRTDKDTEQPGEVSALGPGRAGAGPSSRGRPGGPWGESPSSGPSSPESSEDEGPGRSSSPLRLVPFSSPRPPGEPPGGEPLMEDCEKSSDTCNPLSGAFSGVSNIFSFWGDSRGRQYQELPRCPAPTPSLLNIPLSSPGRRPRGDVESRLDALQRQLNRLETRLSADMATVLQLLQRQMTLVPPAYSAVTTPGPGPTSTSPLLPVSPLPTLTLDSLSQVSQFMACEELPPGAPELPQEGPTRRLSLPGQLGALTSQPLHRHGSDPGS

Mus musculus = test: Antidiabetic activity in C57BL/6 Tac mouse assessed as maximum decrease in blood glucose AUC administered via oral gavage 30 mins prior to oral glucose load measured at 20 to 60 mins post glucose challenge by OGTT; format: functional; conditions: C57BL/6, po, read-out: MED
Method in brief: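 Eleven-week-old lean C57BL/6 Tac mice (n = 8/group) were fasted overnight and dosed by oral gavage in PEG400/23.5% HPBCD (15/85 v/v). Oral glucose (3 g/kg) was given 30 min later. Tail-nick glucometer glucose at 0, 20, 40, 60 min; glucose AUC per mouse, expressed as % change vs vehicle, with t-test or one-way ANOVA. Dose titration gave the minimal dose for maximal efficacy.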

[17] = Volume of distribution in Wistar Han rat at 0.5 mg/kg, iv by LC-MS/MS analysis; format: ADME, organism-based; conditions: in vivo
[18] = Half life in Wistar Han rat at 0.5 mg/kg, iv by LC-MS/MS analysis; format: ADME, organism-based; conditions: in vivo
[19] = Intrinsic clearance in dog liver microsomes; format: ADME, Canis lupus familiaris, microsome; conditions: read-out: CLH
[20] = Intrinsic clearance in human liver microsomes; format: ADME, microsome; conditions: read-out: CLH
[21] = target: T5, Glucose-dependent insulinotropic receptor (Mus musculus, UniProt Q7TQP3); test: Agonist activity at mouse GPR119 expressed in CHO cells co-expressing Galpha15 assessed as increase in intracellular cAMP level after 60 mins by HTRF assay; format: functional, cell-based; method in brief: as §2
T5 sequence (Q7TQP3 whole entry): T1 sequence (whole entry)

[22] = Ratio of drug level in C57BL/6 Tac mouse blood to plasma at 0.1 mg/kg, po via gavage measured at 90 mins post dose; format: ADME, organism-based; conditions: blood and plasma
[23] = Plasma clearance in Wistar Han rat at 0.5 mg/kg, iv by LC-MS/MS analysis; format: ADME, organism-based
[24] = Oral bioavailability in rhesus monkey by LC-MS/MS analysis; format: ADME, organism-based, Macaca mulatta; conditions: in vivo
[25] = Oral bioavailability in Wistar Han rat by LC-MS/MS analysis; format: ADME, organism-based; conditions: in vivo
[26] = Half life in Beagle dog at 0.5 mg/kg, iv by LC-MS/MS analysis; format: ADME, organism-based, Canis lupus familiaris; conditions: in vivo
[27] = Intrinsic clearance in rhesus monkey liver microsomes; format: ADME, Macaca mulatta, microsome; conditions: read-out: CLH
[28] = Kinetic solubility in fasted state simulated intestinal fluid at pH 6.5; format: physicochemical; conditions: read-out: Kinetic_solubility
[29] = Plasma clearance in Beagle dog at 0.5 mg/kg, iv by LC-MS/MS analysis; format: ADME, organism-based, Canis lupus familiaris
[30] = Intrinsic clearance in rat liver microsomes; format: ADME, microsome; conditions: read-out: CLH
[31] = target: T6, Glucose-dependent insulinotropic receptor (Homo sapiens) (UniProt Q8TDV5); test: Agonist activity at human GPR119 expressed in HEK293 cells assessed as increase in intracellular cAMP level after 60 mins by HTRF assay relative to control; format: functional, cell-based; method in brief: as §1
T6 sequence (whole entry): T3 sequence (Q8TDV5 whole entry)

[32] = Lipophilicity, log D of the compound at pH 7 by HPLC method; format: physicochemical; conditions: buffer
[33] = Fraction unbound in rhesus monkey plasma; format: ADME, cell-free, Macaca mulatta
[34] = target: T4, Voltage-gated inwardly rectifying potassium channel KCNH2; test: Inhibition of human ERG by PatchXpress method
Rattus norvegicus [35] = test: Unbound volume of distribution in Wistar Han rat at 0.5 mg/kg, iv by LC-MS/MS analysis; format: ADME, organism-based; conditions: in vivo

## COCc1cnc(N2CCC([C@H]3C[C@H]3CCOc3cc(F)c(CC(=O)N4CCC4)c(F)c3)CC2)nc1
[1]
  fraction unbound: 0.055
[2]
  Vd: 3.5 L/kg
Rattus norvegicus [3]
  CL free: 430 mL/min/kg
[4]
  bioavailability: 55%
[5]
  solubility thermodynamic: 51 µg/mL (≈ 102 µM)
[6]
  Activity: 116%
[7]
  concentration at 1.5 h: 10 nM
[8]
  EC50: 0.0001 µM
[9]
  half-life: 7.6 h
[10]
  EC50: > 30 µM
[11]
  Vd: 4.3 L/kg
[12]
  clearance: 14 mL/min/kg
[13]
  fraction unbound: 0.067
Cytochrome P450 3A4
  IC50: > 50 µM
[14]
  EC50: 0.0002 µM
[15]
  fraction unbound: 0.038
[16]
  IC50: 9.1 to 9.2 µM
Mus musculus
  minimal effective dose: 0.1 mg/kg
[17]
  Vd: 4.8 L/kg
[18]
  half-life: 3.5 h
[19]
  CLint scaled: 39 mL/min/kg
[20]
  CLint scaled: 39 mL/min/kg
[21]
  EC50: 0.0008 µM
[22]
  blood plasma ratio at 1.5 h: 0.55
[23]
  clearance: 29 mL/min/kg
[24]
  bioavailability: 44%
[25]
  bioavailability: 80%
[26]
  half-life: 29 h
[27]
  CLint scaled: 44 mL/min/kg
[28]
  solubility kinetic: 139 µM (≈ 69.6 µg/mL)
[29]
  clearance: 2 mL/min/kg
[30]
  CLint scaled: 189 mL/min/kg
[31]
  Activity: 91%
[32]
  logD: 4.1
[33]
  fraction unbound: 0.08
[34]
  IC50: 12 µM
Rattus norvegicus [35]
  Vdu: 72 L/kg
